Measured values as given in ChEMBL document CHEMBL1806360, “Synthesis and biological evaluation of conformationally flexible as well as restricted dimers of monastrol and related dihydropyrimidones” (Eur J Med Chem, 2011).
pIC50: −log10 of the molar value. Values after ≈ are worked out from the molar mass of the structure shown. Blank lines part the entries; values can stand above or below the molecule they belong to. Active and inactive are the calls of the source. No cut-off for these calls is given here.

Experiments:
MCF7 [1] = experiment: Cytotoxicity against human MCF7 cells after 48 hrs by MTT assay; type: functional, cell-based; conditions: MCF7, 48 h
Method in brief: (§1)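 MTT assay. Medium with 10% FBS and 2 mM L-glutamine was DMEM for A431 and Colo-205, RPMI for A549, and MEM for MCF-7. Cultures were preincubated 24 h at 37 °C, 5% CO2. 1 × 10⁴ cells (trypan blue count) were exposed to 200, 100, 50, 25 and 10 concentration levels for 48 h at 37 °C. MTT was added for 4 h, formazan dissolved in DMSO, and A570 read. IC50 was curve-fitted from viability versus untreated cells, three experiments.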

COLO 205 = experiment: Cytotoxicity against human COLO205 cells after 48 hrs by MTT assay; type: functional, cell-based; conditions: COLO 205, 48 h; method in brief: as §1
HT-29 = experiment: Cytotoxicity against human HT-29 cells after 48 hrs by MTT assay; type: functional, cell-based; conditions: HT-29, 48 h
A-431 = experiment: Cytotoxicity against human A431 cells after 48 hrs by MTT assay; type: functional, cell-based; conditions: A-431, 48 h; method in brief: as §1
A549 = experiment: Cytotoxicity against human A549 cells after 48 hrs by MTT assay; type: functional, cell-based; conditions: A549, 48 h; method in brief: as §1
Staphylococcus aureus [2] = experiment: Antibacterial activity against Staphylococcus aureus assessed as zone of inhibition at 100 ug/ml by agar plate method; type: functional; conditions: read-out: IZ
Method in brief: (§2)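 Well diffusion on Mueller-Hinton agar. Inoculum from 3–5 colonies was grown in nutrient broth and adjusted to 0.5 McFarland (about 1 × 10⁸ CFU/mL), then swabbed over the plate. Compounds were dissolved in DMSO and added to duplicate 6 mm wells. Plates were incubated 18 h at 37 °C, and inhibition zone diameter was read to the nearest mm. Ciprofloxacin was the positive control and DMSO the negative control.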

[3] = tested on: Staphylococcus epidermidis; experiment: Antibacterial activity against Staphylococcus epidermidis assessed as zone of inhibition at 100 ug/ml by agar plate method; type: functional; conditions: read-out: IZ; method in brief: as §2
Bacillus subtilis [4] = experiment: Antibacterial activity against Bacillus subtilis assessed as zone of inhibition at 100 ug/ml by agar plate method; type: functional; conditions: read-out: IZ; method in brief: as §2
Escherichia coli [5] = experiment: Antibacterial activity against Escherichia coli assessed as zone of inhibition at 100 ug/ml by agar plate method; type: functional; conditions: read-out: IZ; method in brief: as §2
Klebsiella pneumoniae [6] = experiment: Antibacterial activity against Klebsiella pneumoniae assessed as zone of inhibition at 100 ug/ml by agar plate method; type: functional; conditions: read-out: IZ; method in brief: as §2
Pseudomonas aeruginosa [7] = experiment: Antibacterial activity against Pseudomonas aeruginosa assessed as zone of inhibition at 100 ug/ml by agar plate method; type: functional; conditions: read-out: IZ; method in brief: as §2
Staphylococcus aureus [8] = experiment: Antibacterial activity against Staphylococcus aureus assessed as zone of inhibition at 50 ug/ml by agar plate method; type: functional; conditions: read-out: IZ; method in brief: as §2
Pseudomonas aeruginosa [9] = experiment: Antibacterial activity against Pseudomonas aeruginosa assessed as zone of inhibition at 50 ug/ml by agar plate method; type: functional; conditions: read-out: IZ; method in brief: as §2
[10] = tested on: Staphylococcus epidermidis; experiment: Antibacterial activity against Staphylococcus epidermidis assessed as zone of inhibition at 50 ug/ml by agar plate method; type: functional, organism-based; method in brief: as §2
Bacillus subtilis [11] = experiment: Antibacterial activity against Bacillus subtilis assessed as zone of inhibition at 50 ug/ml by agar plate method; type: functional, organism-based; method in brief: as §2
Escherichia coli [12] = experiment: Antibacterial activity against Escherichia coli assessed as zone of inhibition at 50 ug/ml by agar plate method; type: functional, organism-based; method in brief: as §2
Klebsiella pneumoniae [13] = experiment: Antibacterial activity against Klebsiella pneumoniae assessed as zone of inhibition at 50 ug/ml by agar plate method; type: functional, organism-based; method in brief: as §2
MCF7 [14] = experiment: Ratio IC50 for monastrol to compound for human MCF7 cells; type: functional
Nucleic Acid = experiment: Binding affinity to calf thymus DNA assessed as change in melting temperature at compound to DNA ratio of 1:5 after 18 hrs at pH 7; type: nucleic-acid assay; conditions: Bos taurus
Method in brief: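 Thermal melting of calf thymus DNA in 10 mM sodium phosphate with 1 mM Na2EDTA, pH 7.00. Compound was added from DMSO stock at a fixed 1:5 compound:DNA molar ratio. The mix was incubated 18 h at 37 °C, then A260 was monitored while heating at 1 °C/min over 40–90 °C. ΔTm is relative to DNA alone.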

[15] = target: T1, Kinesin-like protein KIF11 (Homo sapiens, UniProt P52732); experiment: Inhibition of HsEg5
T1 sequence (P52732 whole entry): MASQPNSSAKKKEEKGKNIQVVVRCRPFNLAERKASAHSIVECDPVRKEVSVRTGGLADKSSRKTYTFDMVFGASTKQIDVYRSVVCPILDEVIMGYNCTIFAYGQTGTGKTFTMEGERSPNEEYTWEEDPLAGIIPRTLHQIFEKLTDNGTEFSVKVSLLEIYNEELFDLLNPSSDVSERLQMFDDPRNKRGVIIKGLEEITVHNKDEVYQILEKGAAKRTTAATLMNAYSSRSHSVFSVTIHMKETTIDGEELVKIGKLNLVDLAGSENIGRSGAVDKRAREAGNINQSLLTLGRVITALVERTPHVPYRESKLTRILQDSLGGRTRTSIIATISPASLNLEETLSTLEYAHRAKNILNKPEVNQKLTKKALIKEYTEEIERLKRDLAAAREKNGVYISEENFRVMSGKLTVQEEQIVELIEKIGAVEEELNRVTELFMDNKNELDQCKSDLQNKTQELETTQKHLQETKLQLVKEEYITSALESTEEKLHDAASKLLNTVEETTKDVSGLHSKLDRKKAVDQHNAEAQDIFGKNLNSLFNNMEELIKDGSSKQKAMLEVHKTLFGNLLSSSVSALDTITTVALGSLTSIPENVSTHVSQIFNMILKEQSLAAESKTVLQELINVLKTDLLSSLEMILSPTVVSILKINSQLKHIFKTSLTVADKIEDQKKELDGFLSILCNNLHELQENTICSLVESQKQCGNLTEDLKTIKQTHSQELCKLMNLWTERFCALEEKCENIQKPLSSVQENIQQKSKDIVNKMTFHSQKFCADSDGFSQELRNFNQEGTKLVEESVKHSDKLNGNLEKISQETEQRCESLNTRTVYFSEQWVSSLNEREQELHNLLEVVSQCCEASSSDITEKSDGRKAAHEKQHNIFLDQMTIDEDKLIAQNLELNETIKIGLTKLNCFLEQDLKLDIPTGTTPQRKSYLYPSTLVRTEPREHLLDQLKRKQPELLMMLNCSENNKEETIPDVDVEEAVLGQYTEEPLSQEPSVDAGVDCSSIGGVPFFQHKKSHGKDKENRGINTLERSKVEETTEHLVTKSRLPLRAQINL

Compound: CCOC(=O)C1=C(C)NC(=S)NC1c1ccc(OCCCCCOc2ccc(C3NC(=S)NC(C)=C3C(=O)OCC)cc2OC)c(OC)c1 (stereo not given)
IC50 (MCF7 [1]): 180 µg/mL (≈ 252 µM)
IC50 (COLO 205): 113 µg/mL (≈ 159 µM)
IC50 (HT-29): > 200 µg/mL
IC50 (A-431): 124 µg/mL (≈ 174 µM)
IC50 (A549): > 200 µg/mL
zone of inhibition at 100 µg/mL (Staphylococcus aureus [2]): 19 mm
zone of inhibition at 100 µg/mL [3]: 10 mm
zone of inhibition at 100 µg/mL (Bacillus subtilis [4]): 8 mm
zone of inhibition at 100 µg/mL (Escherichia coli [5]): 10 mm
zone of inhibition at 100 µg/mL (Klebsiella pneumoniae [6]): 10 mm
zone of inhibition at 100 µg/mL (Pseudomonas aeruginosa [7]): 20 mm
zone of inhibition at 50 µg/mL (Staphylococcus aureus [8]): 10 mm
zone of inhibition at 50 µg/mL (Pseudomonas aeruginosa [9]): 12 mm
Activity [10]: inactive
Activity (Bacillus subtilis [11]): inactive
Activity (Escherichia coli [12]): inactive
Activity (Klebsiella pneumoniae [13]): inactive

ΔTm (Nucleic Acid): 0.1 °C
Compound: CCOC(=O)C1=C(C)NC(=S)NC1c1cccc(OCCCOc2cccc(C3NC(=S)NC(C)=C3C(=O)OCC)c2)c1 (stereo not given)
IC50 (MCF7 [1]): 16 µg/mL (≈ 25.6 µM)
IC50 (COLO 205): 144 µg/mL (≈ 230 µM)
IC50 (HT-29): > 200 µg/mL
IC50 (A-431): 76 µg/mL (≈ 122 µM)
IC50 (A549): 120 µg/mL (≈ 192 µM)
Ratio IC50 (MCF7 [14]): 3
zone of inhibition at 100 µg/mL (Staphylococcus aureus [2]): 10 mm
zone of inhibition at 100 µg/mL [3]: 15 mm
zone of inhibition at 100 µg/mL (Bacillus subtilis [4]): 8 mm
zone of inhibition at 100 µg/mL (Escherichia coli [5]): 20 mm
zone of inhibition at 100 µg/mL (Klebsiella pneumoniae [6]): 5 mm
zone of inhibition at 100 µg/mL (Pseudomonas aeruginosa [7]): 12 mm
Activity [10]: inactive
Activity (Bacillus subtilis [11]): inactive
Activity (Escherichia coli [12]): inactive
Activity (Klebsiella pneumoniae [13]): inactive

ΔTm (Nucleic Acid): 0 °C
pIC50 [15]: 4.85
Compound: CCOC(=O)C1=C(C)NC(=S)NC1c1cccc(O)c1 (stereo not given) [MONASTROL]
IC50 (MCF7 [1]): 45 µg/mL (≈ 154 µM)
IC50 (COLO 205): 164 µg/mL (≈ 561 µM)
IC50 (A-431): 53 µg/mL (≈ 181 µM)
IC50 (A549): 118 µg/mL (≈ 404 µM)
